# Experimental data as given in ChEMBL document CHEMBL1152183, “Structure-activity relationships of 3-substituted N-benzhydryl-nortropane analogs as nociceptin receptor ligands for the treatment of cough” (Bioorg Med Chem Lett, 2008).
# Assays:
# Nociceptin receptor [1] = biological target: T1, Nociceptin receptor (Homo sapiens, UniProt P41146); test: Displacement of [125I][Tyr14]nociceptin FQ from human cloned nociceptin receptor expressed in CHO cells; assay type: cell-based
# How it was run: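 Competition binding on CHO cell membranes expressing cloned human nociceptin receptor, radioligand [125I][Tyr14]nociceptin FQ; Ki determined from dose–response curves.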
# Mu-type opioid receptor = Mu-type opioid receptor (Homo sapiens, UniProt P35372); test: Displacement of [3H]diprenorphine from human mu opioid receptor expressed in CHO cells; assay type: cell-based
# How it was run: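 CHO cell membranes expressing human opioid receptor; [3H]-diprenorphine as radioligand; Ki determined from dose–response curves.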
# Nociceptin receptor [2] = biological target: T1, Nociceptin receptor; test: Agonist activity at human cloned nociceptin receptor expressed in CHO cells assessed as stimulation of [35S]GTPgammaS binding; assay type: functional, cell-based
# How it was run: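 Membranes from cells transfected with nociceptin receptor; agonism measured as enhancement of [35S]GTPγS binding in presence of GDP; EC50 derived.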
# Nociceptin receptor [3] = biological target: T1, Nociceptin receptor; test: Agonist activity at human cloned nociceptin receptor expressed in CHO cells assessed as stimulation of [35S]GTPgammaS binding at 5.5 uM; assay type: functional, cell-based
# Homo sapiens [4] = species: Homo sapiens; test: Selectivity for human cloned nociceptin receptor over human delta opioid receptor
# Homo sapiens [5] = species: Homo sapiens; test: Selectivity for human cloned nociceptin receptor over human kappa opioid receptor
# Cavia porcellus [6] = test: Antitussive activity in guinea pig assessed as suppression of capsaicin-induced cough at 0.3 mg/kg, po; assay type: functional
# Homo sapiens [7] = species: Homo sapiens; test: Selectivity for human cloned nociceptin receptor over human mu opioid receptor
# Nociceptin receptor [8] = biological target: T1, Nociceptin receptor; test: Agonist activity at human cloned nociceptin receptor expressed in CHO cells assessed as stimulation of [35S]GTPgammaS binding at 10 uM; assay type: functional, cell-based
# Cavia porcellus [9] = species: Cavia porcellus; test: Antitussive activity in guinea pig assessed as suppression of capsaicin-induced cough after 2 hrs; assay type: functional
# How it was run: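 Guinea pig capsaicin-induced cough model; oral dosing; cough suppression read 2 h after dosing relative to placebo; ED50 derived.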
# T1 sequence (P41146 whole entry): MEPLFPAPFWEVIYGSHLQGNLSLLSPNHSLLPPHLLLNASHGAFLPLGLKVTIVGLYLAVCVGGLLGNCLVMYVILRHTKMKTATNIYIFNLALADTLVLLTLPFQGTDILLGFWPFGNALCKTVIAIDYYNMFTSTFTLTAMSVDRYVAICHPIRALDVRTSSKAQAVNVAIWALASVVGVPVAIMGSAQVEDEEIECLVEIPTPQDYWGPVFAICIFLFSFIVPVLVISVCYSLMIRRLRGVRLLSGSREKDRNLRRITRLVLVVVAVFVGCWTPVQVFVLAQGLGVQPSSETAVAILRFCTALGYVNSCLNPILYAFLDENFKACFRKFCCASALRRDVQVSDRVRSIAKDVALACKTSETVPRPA
# Sequence of Mu-type opioid receptor (P35372 whole entry): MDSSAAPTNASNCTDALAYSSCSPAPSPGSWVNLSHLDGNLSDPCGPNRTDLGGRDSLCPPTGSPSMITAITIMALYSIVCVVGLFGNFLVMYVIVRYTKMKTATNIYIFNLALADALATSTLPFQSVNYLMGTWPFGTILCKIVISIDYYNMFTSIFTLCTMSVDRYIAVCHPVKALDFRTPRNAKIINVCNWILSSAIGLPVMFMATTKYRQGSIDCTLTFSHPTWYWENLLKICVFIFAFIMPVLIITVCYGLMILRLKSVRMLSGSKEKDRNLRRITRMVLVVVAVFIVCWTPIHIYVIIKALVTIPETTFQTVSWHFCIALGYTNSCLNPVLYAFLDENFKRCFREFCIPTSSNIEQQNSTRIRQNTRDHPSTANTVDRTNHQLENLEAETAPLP
Compound,Ki (Nociceptin receptor [1]),Ki (Mu-type opioid receptor),also measured
CNC[C@@]1(c2ccccc2)C[C@H]2CC[C@@H](C1)N2C(c1ccccc1Cl)c1ccccc1Cl,10 nM,566 nM,–
NC[C@@]1(Cc2ccc(F)cc2)C[C@H]2CC[C@@H](C1)N2C(c1ccccc1Cl)c1ccccc1Cl,34 nM,1410 nM,EC50 (Nociceptin receptor [2]): 124 nM; Activity (Nociceptin receptor [3]): 87%
CC(=O)NC[C@@]1(c2cccc(F)n2)C[C@H]2CC[C@@H](C1)N2C(c1ccccc1Cl)c1ccccc1Cl,24 nM,1280 nM,–
CC(=O)NC[C@@]1(c2ccc(Br)cn2)C[C@H]2CC[C@@H](C1)N2C(c1ccccc1Cl)c1ccccc1Cl,27 nM,752 nM,–
CN(C)C[C@@]1(c2ccccc2)C[C@H]2CC[C@@H](C1)N2C(c1ccccc1Cl)c1ccccc1Cl,17 nM,1490 nM,fold change (FC) (Homo sapiens [4]): 300; fold change (FC) (Homo sapiens [5]): 31; EC50 (Nociceptin receptor [2]): 483 nM; Activity (Nociceptin receptor [3]): 104%; Activity (Cavia porcellus [6]): 36%
Cc1ccc2c(c1)[C@]1(CN2)C[C@H]2CC[C@@H](C1)N2C(c1ccccc1Cl)c1ccccc1Cl,74 nM,998 nM,–
NC[C@@]1(c2ccccn2)C[C@H]2CC[C@@H](C1)N2C(c1ccccc1Cl)c1ccccc1Cl,7 nM,617 nM,fold change (FC) (Homo sapiens [7]): 75; fold change (FC) (Homo sapiens [4]): 300; fold change (FC) (Homo sapiens [5]): 35
CC(=O)NC[C@@]1(c2ccccc2)C[C@H]2CC[C@@H](C1)N2C(c1ccccc1Cl)c1ccccc1Cl,20 nM,777 nM,fold change (FC) (Homo sapiens [4]): 300; fold change (FC) (Homo sapiens [5]): 32; EC50 (Nociceptin receptor [2]): 269 nM; Activity (Nociceptin receptor [8]): 122%; ED50 (Cavia porcellus [9]): 0.19 mg/kg
CC(=O)NC[C@@]1(c2ncccc2C)C[C@H]2CC[C@@H](C1)N2C(c1ccccc1Cl)c1ccccc1Cl,173 nM,–,–
CC(=O)NC[C@@]1(c2ncccc2CN2CCCCC2)C[C@H]2CC[C@@H](C1)N2C(c1ccccc1Cl)c1ccccc1Cl,670 nM,758 nM,–
Clc1ccccc1C(c1ccccc1Cl)N1[C@@H]2CC[C@H]1C[C@@](Cc1ccccc1)(CN1CCCC1)C2,116 nM,–,–
CC(=O)NC[C@@]1(c2cccnc2)C[C@H]2CC[C@@H](C1)N2C(c1ccccc1Cl)c1ccccc1Cl,35 nM,–,–
CCNC[C@@]1(c2ccccn2)C[C@H]2CC[C@@H](C1)N2C(c1ccccc1Cl)c1ccccc1Cl,6 nM,743 nM,fold change (FC) (Homo sapiens [7]): 75
COc1ccc([C@]2(CNC(C)=O)C[C@H]3CC[C@@H](C2)N3C(c2ccccc2Cl)c2ccccc2Cl)nc1,62 nM,3450 nM,–
COC(=O)NC[C@@]1(c2ccccc2)C[C@H]2CC[C@@H](C1)N2C(c1ccccc1Cl)c1ccccc1Cl,20 nM,905 nM,–
NC[C@@]1(C2CCCCN2)C[C@H]2CC[C@@H](C1)N2C(c1ccccc1Cl)c1ccccc1Cl (stereo not given in full),17 nM,–,–
NC[C@@]1(c2cccnc2)C[C@H]2CC[C@@H](C1)N2C(c1ccccc1Cl)c1ccccc1Cl,82 nM,–,–
Cc1cccnc1[C@]1(CN)C[C@H]2CC[C@@H](C1)N2C(c1ccccc1Cl)c1ccccc1Cl,50 nM,–,–
Clc1ccccc1C(c1ccccc1Cl)N1[C@@H]2CC[C@H]1C[C@@]1(CNc3ccccc31)C2,50 nM,1200 nM,–
COc1ccc([C@]2(CNC(C)=O)C[C@H]3CC[C@@H](C2)N3C(c2ccccc2Cl)c2ccccc2Cl)cc1,118 nM,2410 nM,–
Fc1ccc(C[C@]2(CN3CCCC3)C[C@H]3CC[C@@H](C2)N3C(c2ccccc2Cl)c2ccccc2Cl)cc1,58 nM,–,–
NC[C@@]1(c2ccccc2)C[C@H]2CC[C@@H](C1)N2C(c1ccccc1Cl)c1ccccc1Cl,6 nM,674 nM,fold change (FC) (Homo sapiens [7]): 112; fold change (FC) (Homo sapiens [4]): 300; fold change (FC) (Homo sapiens [5]): 30

Compound,Ki (Nociceptin receptor [1]),Ki (Mu-type opioid receptor),also measured
CC(=O)NC[C@@]1(c2ccc(N3CCCCC3)cn2)C[C@H]2CC[C@@H](C1)N2C(c1ccccc1Cl)c1ccccc1Cl,99 nM,–,–
CC(=O)N(C)C[C@@]1(c2ccccc2)C[C@H]2CC[C@@H](C1)N2C(c1ccccc1Cl)c1ccccc1Cl,210 nM,2620 nM,fold change (FC) (Homo sapiens [7]): 13
O=C1CCCN1C[C@@]1(c2ccccc2)C[C@H]2CC[C@@H](C1)N2C(c1ccccc1Cl)c1ccccc1Cl,68 nM,–,–
CC(=O)NC[C@@]1(Cc2ccc(F)cc2)C[C@H]2CC[C@@H](C1)N2C(c1ccccc1Cl)c1ccccc1Cl,15 nM,782 nM,EC50 (Nociceptin receptor [2]): 129 nM; Activity (Nociceptin receptor [8]): 124%; Activity (Cavia porcellus [6]): 23%
CCNC[C@@]1(c2cccc(OC)n2)C[C@H]2CC[C@@H](C1)N2C(c1ccccc1Cl)c1ccccc1Cl,20 nM,442 nM,–
O=C1CCCN1C[C@@]1(Cc2ccccc2)C[C@H]2CC[C@@H](C1)N2C(c1ccccc1Cl)c1ccccc1Cl,336 nM,–,–
NC[C@@]1(c2cccc(F)n2)C[C@H]2CC[C@@H](C1)N2C(c1ccccc1Cl)c1ccccc1Cl,29 nM,–,–
CC(=O)NC[C@@]1(c2ccc(F)cc2)C[C@H]2CC[C@@H](C1)N2C(c1ccccc1Cl)c1ccccc1Cl,31 nM,2110 nM,fold change (FC) (Homo sapiens [7]): 68
CC(=O)NC[C@@]1(Cc2ccccc2)C[C@H]2CC[C@@H](C1)N2C(c1ccccc1Cl)c1ccccc1Cl,12 nM,458 nM,fold change (FC) (Homo sapiens [4]): 300; fold change (FC) (Homo sapiens [5]): 34
Fc1ccc2c(c1)[C@]1(CN2)C[C@H]2CC[C@@H](C1)N2C(c1ccccc1Cl)c1ccccc1Cl,39 nM,1710 nM,–
CC(=O)NC[C@@]1(c2ccccn2)C[C@H]2CC[C@@H](C1)N2C(c1ccccc1Cl)c1ccccc1Cl,5 nM,374 nM,fold change (FC) (Homo sapiens [7]): 75
CC(=O)NC[C@@]1(C2CCCCN2)C[C@H]2CC[C@@H](C1)N2C(c1ccccc1Cl)c1ccccc1Cl (stereo not given in full),27 nM,–,–
NC[C@@]1(Cc2ccccc2)C[C@H]2CC[C@@H](C1)N2C(c1ccccc1Cl)c1ccccc1Cl,11 nM,1340 nM,fold change (FC) (Homo sapiens [7]): 121; fold change (FC) (Homo sapiens [4]): 300; fold change (FC) (Homo sapiens [5]): 33
Clc1ccccc1C(c1ccccc1Cl)N1[C@@H]2CC[C@H]1C[C@](CN1CCCC1)(c1ccccc1)C2,70 nM,4170 nM,–
CN(C)C[C@@]1(c2cccc(F)n2)C[C@H]2CC[C@@H](C1)N2C(c1ccccc1Cl)c1ccccc1Cl,104 nM,3980 nM,–
COc1cccc([C@]2(CN)C[C@H]3CC[C@@H](C2)N3C(c2ccccc2Cl)c2ccccc2Cl)n1,11 nM,123 nM,fold change (FC) (Homo sapiens [4]): 300; fold change (FC) (Homo sapiens [5]): 36
CN(C)C[C@@]1(Cc2ccccc2)C[C@H]2CC[C@@H](C1)N2C(c1ccccc1Cl)c1ccccc1Cl,55 nM,–,–
NC[C@@]1(c2ncccc2CN2CCCCC2)C[C@H]2CC[C@@H](C1)N2C(c1ccccc1Cl)c1ccccc1Cl,245 nM,–,–
CCNC[C@]1(Cc2ccccc2)C[C@H]2CC[C@@H](C1)N2C(c1ccccc1Cl)c1ccccc1Cl,39 nM,–,–
COc1cccc([C@]2(CNC(C)=O)C[C@H]3CC[C@@H](C2)N3C(c2ccccc2Cl)c2ccccc2Cl)n1,4 nM,251 nM,–
CN(C)C[C@@]1(c2ccccn2)C[C@H]2CC[C@@H](C1)N2C(c1ccccc1Cl)c1ccccc1Cl,7 nM,785 nM,fold change (FC) (Homo sapiens [7]): 75; EC50 (Nociceptin receptor [2]): 156 nM
